High-throughput results (PubChem)
UBC13 inh: UBC13 polyubiquitin chain formation inhibitors, primary screen, biochemical, TR-FRET, uHTS. Ubiquitin-conjugating enzyme E2 N (Homo sapiens), P61088. inhibition, % at 20 µM. 330,000 tested, 0.47% active. AID 485273, 2010; in the data active = inhibition above about 45%, passing the limit was not always enough
PREPL inhibitor: PREPL enzyme inhibitors, primary screen, biochemical, fluorescence polarization. Prolyl endopeptidase-like (Homo sapiens), Q4J6C6. recombinant PREPL, fluorescence polarization activity-based probe. inhibition, % at 5.96 µM. 320,000 tested, 0.68% active. AID 2751, 2010; in the data active = inhibition above about 43%;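 also: 0% = enzyme with DMSO and 100% = wells lacking enzyme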
PP1 counter: PP1-alpha phosphatase inhibitors, primary screen, counter-screen for PP5 inhibitor project, biochemical, fluorescence, OMFP substrate, single point | Serine/threonine-protein phosphatase PP1-alpha catalytic subunit (Homo sapiens), P62136 | purified PP1alpha | inhibition, % at 6.7 µM | 320,000 tested, 0.9% active | AID 2235, 2010;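 active = inhibition above the mean inhibition of all tested compounds plus 3 SD, computed separately for each screening campaign, cut at about 15% in these data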
CTSL1 counter: Fasciola hepatica cathepsin L1 inhibitors, primary screen, counter-screen for PFM18AAP inhibitor project, biochemical, QFRET, fluorogenic peptide substrate; inhibition, % at 5.96 µM; recombinant F. hepatica cathepsin L1, Z-Leu-Arg-MCA fluorescence; 300,000 tested, 0.49% active;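 active = inhibition above the mean of all tested compounds plus 3 SD, set per screening campaign, cut at about 17% in these data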;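 also: 0% = plate median of test compound wells and 100% = 1 µM Z-Phe-Ala-diazomethylketone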
UCH37 DUB inh: inhibitors of human UCH37 deubiquitinase, primary screen, biochemical, Ub-AMC cleavage, fluorescence; inhibition, % (concentration not given with the values); purified proteasome/UCH37; 330,000 tested, 0.33% active;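 active = mean inhibition over replicate wells above about 20%, limit read from the data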;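 also: 0% = compound-free wells with enzyme and 100% = wells lacking proteasome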
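Material: Human UCH37 enzyme supplied as purified proteasome complex | Schedule: 30 min preincubation with enzyme, 25 min cleavage at room temperature | Detection: AMC fluorescence 355/460 nm | Measure: % inhibition of Ub-AMC cleavage fluorescence | Controls: Wells without proteasome as full block, compound-free enzyme plus substrate as uninhibited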
PP5 inh: PP5 phosphatase inhibitors, primary screen, biochemical, fluorescence | 320,000 tested, 0.18% active | purified PP5c, OMFP substrate fluorescence | inhibition, % at 6.7 µM | AID 1987, 2009;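 active = inhibition above the campaign's mean inhibition across all tested compounds plus 3 SD, cut at about 9.5% in these data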;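 also: 0% = DMSO only and 100% = 100 µM cantharidin control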
PP1 inh confirm: PP1 phosphatase inhibitors, confirmation, biochemical, fluorescence, OMFP substrate, triplicate; purified PP1alpha; inhibition, % at 6.7 µM; 1,900 tested, 52% active; shares compounds with PP1 counter;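 active = mean PP1 inhibition above a set limit taken from the earlier primary screen, cut at about 15% in these data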
PP5 inh counter: PP5 phosphatase inhibition by PP1 hits, confirmation, counter-screen for PP1 inhibitor project, biochemical, fluorescence, triplicate; shares compounds with PP1 counter; purified PP5c, OMFP fluorescence; inhibition, % at 6.7 µM; 1,900 tested, 4% active;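 active = mean PP5 inhibition over triplicate wells above about 9.5% taken from the earlier PP1 screen, limit read from the data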
* = called active by the depositor; x = not tested or not shown. This is a sample that favours compounds with a hit; in the whole collection about 2.3% have one here.

SMILES	UBC13 inh	PREPL inhibitor	PP1 counter	CTSL1 counter	UCH37 DUB inh	PP5 inh	PP1 inh confirm	PP5 inh counter
CCc1cc(C(=O)NN=Cc2ccc(OC)cc2)c2ccccc2n1	x	x	x	x	3	x	x	x
CCC(=O)N1N=C(c2cccs2)CC1c1ccc(C)cc1 (stereo not drawn)	-2	1	0	6	-18	2	x	x
Cc1cc(C(=O)Cn2nc(C(=O)O)c3ccccc3c2=O)c(C)n1CCc1ccc(F)cc1	0	-37	24*	1	5	2	22*	-3
COc1ccc(C(=O)N/N=C/c2ccc3cccc(O)c3n2)cc1	-27	19	20*	3	x	-4	5	2
Cc1cccc(OC(C)C(=O)NN=Cc2ccncc2)c1 (stereo not drawn)	x	x	x	x	-1	x	x	x
CSCCC(NC(=O)c1ccc([N+](=O)[O-])cc1Cl)C(=O)OCC(=O)NC(=O)CN1CCCC1=O (stereo not drawn)	-8	-14	39*	-5	2	-1	-1	-3
Cc1cccc(NC(=O)Cn2nnc(C(=O)Nc3ccc(F)c(Cl)c3)c2N)c1	-4	-10	19*	4	0	-6	-1	-4
CN(C)C=NC(=S)Nc1ccccc1F	x	x	x	x	-2	x	x	x
COc1cnc(-c2ccccn2)nc1Oc1ccc(Cl)cc1	-12	29	58*	11	3	2	39*	-1
Cc1cc(C(=O)c2cnc(N=CN(C)C)s2)c(F)cc1Cl	x	x	x	x	-1	x	x	x
CCc1ccc(S(=O)(=O)/N=C2\C=C(Nc3ccc(C(=O)O)cc3)C(=O)c3ccccc32)cc1	-165	41	15*	79*	x	11*	16*	44*
CC(=NNC(=O)c1nn(C)c(C)c1Br)c1ccc(NC(=O)c2ccoc2C)cc1	x	x	x	x	-18	x	x	x
Cc1ccc(C2C(C#N)=C(N)Oc3n[nH]c(-c4cccs4)c32)cc1 (stereo not drawn)	2	-3	4	0	6	2	x	x
O=C(CN1C(=O)COc2ccc(Cl)cc21)N1CCc2ccccc21	5	-2	18*	-1	2	1	11	-4
CCOc1ccc2c(C)nc(NC3=NC(C)(C)C=C(C)N3)nc2c1	37	19	-1	-3	-18	2	x	x
COc1ccccc1C1C2=C(N=c3s/c(=C/c4cccc(OCC(=O)O)c4)c(=O)n31)c1ccccc1CC2 (stereo not drawn)	x	4	20*	-1	x	3	19*	0
COc1cc(/C=C2\SC(=S)NC2=O)ccc1OS(=O)(=O)c1ccccc1	-15	-8	19*	-2	x	3	21*	2
CC(=NNC(N)=O)c1c(F)cccc1F	x	x	x	x	2	x	x	x
O=C(Nc1nccs1)c1ccc(-c2ccc([N+](=O)[O-])cc2)o1	x	-2	18*	1	1	-1	23*	-1
O=C(NN=Cc1c[nH]c2ccccc12)c1cc(-c2ccc(-c3ccccc3)cc2)n[nH]1	x	x	x	x	2	x	x	x
CCCCn1c(N=Cc2ccc(N(C)C)cc2)nc2ccccc21	x	x	x	x	4	x	x	x
O=C(Nc1cccc([N+](=O)[O-])c1)c1cc2ccccc2cc1O	-16	9	23*	5	4	1	19*	-1
Cc1cc(C)n(N=Cc2ccc(O)cc2)c(=O)c1C#N	x	x	x	x	10	x	x	x
